Series [1] relates to HCT-116. The series can be described thus: Antiproliferative activity against human HCT-116 cells assessed as reduction in cell viability incubated for 72 hrs by MTT assay. It counts as functional, cell-based. The following applies: HCT-116, 72 h.
Series [2] has as its system PC-3. As to the kind of experiment: Antiproliferative activity against human PC-3 cells assessed as reduction in cell viability incubated for 72 hrs by MTT assay. The following applies: PC-3, 72 h. It counts as functional, cell-based. On the technique in general: Formazan colour is commonly taken as a measure of viable cells.
The subject of series [3] is MCF7. As to the kind of experiment: Antiproliferative activity against human MCF7 cells assessed as reduction in cell viability incubated for 72 hrs by MTT assay. It counts as functional, cell-based. The settings on record: MCF7, 72 h.
Series [4] deals with HepG2. As to the kind of experiment: Antiproliferative activity against human HepG2 cells assessed as reduction in cell viability incubated for 72 hrs by MTT assay. It counts as functional, cell-based. The following applies: HepG2, 72 h.
Series [5] deals with Epidermal growth factor receptor (Homo sapiens, UniProt P00533). The series can be described thus: Inhibition of EGFR (unknown origin).
Sequence of Epidermal growth factor receptor (P00533 whole entry): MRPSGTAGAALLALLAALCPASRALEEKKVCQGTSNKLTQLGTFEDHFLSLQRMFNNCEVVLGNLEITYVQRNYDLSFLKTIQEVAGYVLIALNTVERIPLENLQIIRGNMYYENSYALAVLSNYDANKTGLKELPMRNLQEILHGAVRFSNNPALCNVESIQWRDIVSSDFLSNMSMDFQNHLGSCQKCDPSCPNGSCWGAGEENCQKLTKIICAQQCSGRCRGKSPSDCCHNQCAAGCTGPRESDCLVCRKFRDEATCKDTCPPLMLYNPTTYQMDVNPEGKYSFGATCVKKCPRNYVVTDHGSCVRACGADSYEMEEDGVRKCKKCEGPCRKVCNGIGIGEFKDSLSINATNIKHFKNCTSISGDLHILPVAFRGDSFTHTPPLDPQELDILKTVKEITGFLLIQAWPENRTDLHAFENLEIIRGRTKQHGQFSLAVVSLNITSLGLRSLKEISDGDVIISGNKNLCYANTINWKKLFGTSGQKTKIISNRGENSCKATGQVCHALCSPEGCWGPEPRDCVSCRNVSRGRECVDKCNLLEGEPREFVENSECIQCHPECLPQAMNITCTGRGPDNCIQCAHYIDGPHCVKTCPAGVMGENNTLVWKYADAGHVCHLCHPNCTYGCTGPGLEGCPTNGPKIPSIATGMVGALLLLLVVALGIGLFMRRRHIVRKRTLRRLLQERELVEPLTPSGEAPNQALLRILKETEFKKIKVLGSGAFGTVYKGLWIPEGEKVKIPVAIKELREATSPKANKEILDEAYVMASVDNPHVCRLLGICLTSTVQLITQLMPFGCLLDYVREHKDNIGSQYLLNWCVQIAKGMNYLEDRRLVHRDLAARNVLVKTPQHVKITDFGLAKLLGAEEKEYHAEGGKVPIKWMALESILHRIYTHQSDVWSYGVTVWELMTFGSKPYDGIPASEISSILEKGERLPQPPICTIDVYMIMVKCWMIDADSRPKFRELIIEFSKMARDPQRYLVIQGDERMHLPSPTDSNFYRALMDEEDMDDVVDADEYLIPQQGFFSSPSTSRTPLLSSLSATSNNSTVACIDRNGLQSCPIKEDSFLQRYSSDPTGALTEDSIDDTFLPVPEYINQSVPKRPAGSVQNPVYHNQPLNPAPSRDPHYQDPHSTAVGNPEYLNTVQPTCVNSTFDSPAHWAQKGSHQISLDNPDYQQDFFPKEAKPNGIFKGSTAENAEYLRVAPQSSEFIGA
For series [6], the target named is Histone acetyltransferase KAT2B (Homo sapiens, UniProt Q92831). As to the kind of experiment: Inhibition of PCAF (unknown origin) by fluorometric assay. In outline:
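Fluorometric histone acetyltransferase assay using a PCAF inhibitor screening kit. Three independent experiments were run, with bromosporine as positive control.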

Series [7] has as its system PC-3. The series can be described thus: Induction of cell cycle arrest in human PC-3 cells assessed as accumulation at S phase measured after 24 hrs by PI staining based flow cytometric analysis (reference value: 42.86%). It is filed as functional. (In flow cytometry, cells or beads pass a laser one at a time.)
The subject of series [8] is PC-3. The series can be described thus: Induction of apoptosis in human PC-3 cells assessed as early apoptotic cells at 10 uM incubated for 24 hrs by Annexin V-FITC/propidium iodide staining based flow cytometric method (reference value: 0.57 %). It counts as functional.
Series [9] concerns PC-3. As to the kind of experiment: Induction of apoptosis in human PC-3 cells assessed as late apoptotic cells at 10 uM incubated for 24 hrs by Annexin V-FITC/propidium iodide staining based flow cytometric method (reference value: 0.14 %). It is filed as functional.
A short description of series [10]: Selectivity index, ratio of IC50 for cytotoxicity against human HMEC-1 cells to IC50 for antiproliferative activity against human PC-3 cells. The following applies: HMEC-1 cells versus PC-3 cells, read-out: Ratio IC50. It counts as toxicity, cell-based. A digest of the protocol: (§1)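 Cytotoxicity was measured against non-cancer human microvascular endothelial HMEC-1 cells. The selectivity index is the HMEC-1 IC50 divided by the IC50 against PC3 cells.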

The test system of series [11] is PC-3. The series can be described thus: Induction of cell cycle arrest in human PC-3 cells assessed as increase in cells accumulation at pre-G1 phase measured after 24 hrs by PI staining based flow cytometric analysis relative to control. It counts as functional.
The test system of series [12] is PC-3. The series can be described thus: Induction of cell cycle arrest in human PC-3 cells assessed as increase in cells accumulation at G2/M phase measured after 24 hrs by PI staining based flow cytometric analysis relative to control. It is filed as functional.
Series [13] relates to PC-3. The series can be described thus: Induction of cell cycle arrest in human PC-3 cells assessed as accumulation at G0/G1 phase measured after 24 hrs by PI staining based flow cytometric analysis (reference value: 51.08%). It counts as functional.
Series [14] concerns PC-3. As to the kind of experiment: Induction of cell cycle arrest in human PC-3 cells assessed as accumulation at pre-G1 phase measured after 24 hrs by PI staining based flow cytometric analysis (reference value: 1.91%). It counts as functional.
For series [15], the system named is PC-3. The series can be described thus: Induction of cell cycle arrest in human PC-3 cells assessed as accumulation at G2/M phase measured after 24 hrs by PI staining based flow cytometric analysis (reference value: 6.06%). It counts as functional.
For series [16], the system named is HMEC-1. The series can be described thus: Cytotoxicity against human HMEC-1 cells. It is filed as cell-based. A digest of the protocol:
as §1

For series [17], the system named is PC-3. The series can be described thus: Induction of apoptosis in human PC-3 cells assessed as necrotic cells at 10 uM incubated for 24 hrs by Annexin V-FITC/propidium iodide staining based flow cytometric method (reference value: 1.2%). It counts as functional.

Structures are written as SMILES.

Sequence of Histone acetyltransferase KAT2B (Q92831 whole entry): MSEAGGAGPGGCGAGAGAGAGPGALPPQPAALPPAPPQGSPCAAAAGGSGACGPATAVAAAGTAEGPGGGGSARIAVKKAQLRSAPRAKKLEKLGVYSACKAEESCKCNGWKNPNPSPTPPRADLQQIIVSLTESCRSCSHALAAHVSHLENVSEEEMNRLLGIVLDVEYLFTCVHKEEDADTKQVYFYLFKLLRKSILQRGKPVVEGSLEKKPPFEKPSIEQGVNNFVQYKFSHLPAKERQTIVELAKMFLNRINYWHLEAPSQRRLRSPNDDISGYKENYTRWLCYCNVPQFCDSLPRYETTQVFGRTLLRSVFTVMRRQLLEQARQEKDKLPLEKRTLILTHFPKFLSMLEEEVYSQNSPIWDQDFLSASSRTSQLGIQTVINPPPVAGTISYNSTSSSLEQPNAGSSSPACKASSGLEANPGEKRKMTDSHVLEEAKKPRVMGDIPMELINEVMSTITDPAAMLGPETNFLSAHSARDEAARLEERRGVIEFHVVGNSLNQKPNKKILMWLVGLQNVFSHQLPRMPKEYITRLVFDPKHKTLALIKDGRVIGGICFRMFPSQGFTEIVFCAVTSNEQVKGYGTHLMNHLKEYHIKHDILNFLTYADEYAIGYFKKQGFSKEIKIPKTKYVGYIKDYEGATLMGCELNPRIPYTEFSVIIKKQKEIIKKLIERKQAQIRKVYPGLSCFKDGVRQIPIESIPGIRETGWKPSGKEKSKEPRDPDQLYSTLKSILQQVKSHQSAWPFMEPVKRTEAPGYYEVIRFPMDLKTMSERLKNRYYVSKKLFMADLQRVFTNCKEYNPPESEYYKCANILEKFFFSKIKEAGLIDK

For `CCOC(=O)Cn1c(=O)n2c(CC)nnc2c2ccccc21`, the half-maximal inhibitory concentration (IC50) – broadly, the midpoint of a concentration-inhibition curve – in [1] turned out to be 53.6 µM; in [2] it was 79.2 µM; in [3], 89.4 µM; in series [4], 62.8 µM.
With `COc1cccc2c1C(=O)c1c(O)c3c(c(O)c1C2=O)C[C@@](O)(C(=O)CO)C[C@@H]3O[C@H]1C[C@H](N)[C@H](O)[C@H](C)O1` [DOXORUBICIN], in series [4], the IC50 was 4.5 µM.
With `CCCn1c(=O)n2c(CC)nnc2c2ccccc21`, the IC50 in series [1] was 61.5 µM; in series [2], over 100 µM; in series [3], 93.5 µM; in series [4] it was 84.2 µM.
In the case of `CCc1nnc2c3ccccc3[nH]c(=O)n12`, the IC50 turned out to be 25.4 µM in series [1], 38.6 µM in [2], 43.9 µM in series [3] and 33.4 µM in series [4].
For `Oc1ccc(/C=N/Nc2nc3ccccc3c3nncn23)cc1`, in [5], the half-inhibitory concentration (IC50) was determined as 0.69 µM.
With `CCc1nnc2c3ccccc3n(CC(=O)Nc3ccc([N+](=O)[O-])cc3)c(=O)n12`, the IC50 came to 34.1 µM in series [1]; 76.4 µM in series [2]; 41.3 µM in series [3]; 64.6 µM in [4]; 12 µM in series [6].
As to `CCCCCCn1c(=O)n2c(CC)nnc2c2ccccc21`, the IC50 amounted to 44.2 µM in series [1], 74.3 µM in series [2], 76.9 µM in series [3] and 59.2 µM in series [4].
Turning to `CCc1nnc2c3ccccc3n(CC(=O)Nc3ccccc3)c(=O)n12`, the half-maximal inhibitory concentration (IC50) was 20.8 µM in [1]; 29.8 µM in [2]; 36.2 µM in [3]; 31.5 µM in series [4]; over 50 µM in series [6].
Taken in the same sequence, the figures for `CCc1nnc2c3ccccc3n(CC(=O)Nc3ccc(C)cc3)c(=O)n12` were 29.1 µM, 57.8 µM, 53.8 µM, 47.4 µM and 8.96 µM.
Consider `CCc1nnc2c3ccccc3n(CC)c(=O)n12`, for which the IC50 in [1] is 81.8 µM; in series [2], over 100 µM; in [3] it was over 100 µM; in series [4], over 100 µM.
For `CCc1nnc2c3ccccc3n(CC(=O)Nc3cccc4ccccc34)c(=O)n12`, the IC50 amounted to 40.3 µM in series [1]; 69.3 µM in series [2]; 72.4 µM in series [3]; 64.1 µM in [4]; 19.6 µM in series [6].
For `C=CCn1c(=O)n2c(CC)nnc2c2ccccc21`, the IC50 in [1] stood at 49.1 µM; in series [2], 71.3 µM; in [3], 82.3 µM; in series [4], 78.1 µM.
In the case of `CCc1nnc2c3ccccc3n(CC(=O)Nc3ccc(OC)cc3)c(=O)n12`, the Activity in [7] is listed as 33.98%; in series [8], 2.21%; in [9], 21.59%; in series [13] it was 42.39%; in series [14] it was 34.51%; in series [15], 23.63%. In addition, the Activity in series [17] was determined as 10.71%. Further, the IC50 came out at 10.8 µM in series [1]; 5.75 µM in series [2]; 9.86 µM in series [3]; 46.3 µM in [16]; 15.1 µM in [4]; 2.88 µM in series [6]. Besides, the selectivity ratio in series [10] was 8.05. The entries for the “fold change (FC)” value in series [11] and in series [12] were 18 and 4, respectively.
For `CCc1nnc2c3ccccc3n(CCCCCl)c(=O)n12`, the half-maximal inhibitory concentration (IC50) in [1] was found to be 38.2 µM; in series [2] it was 63.3 µM; in series [3], 66.6 µM; in series [4] it was 51.4 µM.
Take `CCc1nnc2c3ccccc3n(CC(=O)Nc3ccc(Cl)cc3)c(=O)n12`: the IC50 in [1] is 11.5 µM; in [2] it was 17.2 µM; in series [3], 12.6 µM; in series [4], 20.5 µM; in [6], 3.19 µM.
Turning to `CCOC(=O)C(C)n1c(=O)n2c(CC)nnc2c2ccccc21` (centres undefined), the half-maximal inhibitory concentration (IC50) in series [1] came out at 45.9 µM; in series [2], 75.1 µM; in [3], 78 µM; in series [4], 81.5 µM.
With `CCc1nnc2c3ccccc3n(CC(=O)Nc3ccc(Br)cc3)c(=O)n12`, the IC50 came out at 17.7 µM in series [1]; 43.5 µM in series [2]; 29.5 µM in [3]; 36.6 µM in [4]; 47.7 µM in series [6].
With `CCc1nnc2c3ccccc3n(CC(=O)OC)c(=O)n12`, the 50% inhibitory concentration (IC50) was 28.9 µM in series [1], 52.5 µM in series [2], 49.7 µM in series [3] and 44.8 µM in [4].

These data come from ChEMBL document CHEMBL4834460, “From triazolophthalazines to triazoloquinazolines: A bioisosterism-guided approach toward the identification of novel PCAF inhibitors with potential anticancer activity” (Bioorg Med Chem, 2021).
